Only some compounds are listed: those with a hit (about 3.5% of all), similar ones and a draw of the others.
MrgX1 agonist – activates human MrgX1 receptor signaling. Q96LB2. MrgX1-HEK293 cells, Fluo-4 calcium fluorescence, agonist mode; active compounds read high. B-score at 10 µM. 310,000 tested, 0.44% active. AID 588627;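 active means calcium response B-score plate-corrected fluorescence ratio at least 3 library SD, with starting fluorescence B-score inside 5 SD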
Target sequence (Q96LB2 whole entry, looked up): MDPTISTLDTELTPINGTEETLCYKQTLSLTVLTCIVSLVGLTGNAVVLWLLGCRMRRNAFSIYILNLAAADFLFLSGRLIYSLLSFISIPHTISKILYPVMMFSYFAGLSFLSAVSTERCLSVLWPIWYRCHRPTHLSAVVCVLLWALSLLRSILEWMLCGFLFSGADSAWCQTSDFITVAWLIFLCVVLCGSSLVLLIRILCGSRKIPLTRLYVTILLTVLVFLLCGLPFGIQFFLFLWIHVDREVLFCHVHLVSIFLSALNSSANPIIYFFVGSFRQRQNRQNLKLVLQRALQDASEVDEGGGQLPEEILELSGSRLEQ
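Material – MrgX1-expressing HEK293 cells · Input – 15,000 cells seeded per well · Dosing – compound as first of three additions · Times – overnight seeding, then 1 h dark dye loading · Measured by – kinetic Fluo-4 NW fluorescence of intracellular calcium · Read-out – B-scored fluorescence response ratio · Benchmarks – positive and negative control wells on each plate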
RGS4 block – human RGS4 inhibition | AID 463165 | B-score at 10 µM | 310,000 tested, 0.45% active | HEK293 M3R/RGS4 inducible, Fluo-4 calcium flux; active compounds read high; triggered by carbachol at its EC20 | P49798;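 active means B-score, a plate-corrected calcium signal, over three deviations above library mean, with baseline fluorescence within five deviations of library mean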;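 further: RGS4 expression induced by doxycycline in cells with stable M3 receptor; B-score is computed from the integrated fluorescence ratio over baseline after carbachol; higher B-score means a larger calcium signal and so more RGS4 inhibition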
Target sequence (P49798 whole entry, looked up): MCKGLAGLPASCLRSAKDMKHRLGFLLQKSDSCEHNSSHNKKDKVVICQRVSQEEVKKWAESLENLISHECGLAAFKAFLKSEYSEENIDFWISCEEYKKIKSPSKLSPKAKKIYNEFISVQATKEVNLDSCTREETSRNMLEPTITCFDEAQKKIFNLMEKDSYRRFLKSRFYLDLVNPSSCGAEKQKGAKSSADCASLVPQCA
RGS4 act – potentiators or activators of RGS4. HEK293 M3R/inducible RGS4, carbachol calcium flux Fluo4; active compounds read low. B-score at 10 µM. 310,000 tested, 0.92% active. AID 463111;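 active means B-score of the integrated calcium signal more than 4 SD below the library mean, with starting fluorescence not abnormally high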;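 further: negative B-score means reduced calcium response which marks RGS4 activation or potentiation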
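Test system: HEK293 cells with stable M3R and inducible RGS4; also added: carbachol at ECmax as muscarinic agonist stimulus; schedule: dye loading 30 min 37 °C, buffer rest 30 min RT; technique: kinetic calcium fluorescence imaging with Fluo4-AM dye, 2 µM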
MrgX1 antagonist – human MrgX1 receptor antagonism, primary screen; B-score at 10 µM; MRGX1-HEK293 calcium flux, Fluo-4, BAM8-22 antagonism; active compounds read low; Q96LB2; 310,000 tested, 1.3% active; AID 588676;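 active means calcium-response B-score plate-corrected more than 3 library SD below zero, starting fluorescence within 5 deviations, no agonist response on first addition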;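 further: peak minus trough fluorescence over baseline after final BAM8-22 challenge near maximal dose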
MrgX1 allo act – human MrgX1 positive allosteric modulation, primary screen. Q96LB2. MrgX1-HEK293, Fluo-4 calcium flux, FDSS; active compounds read high. B-score at 10 µM. 310,000 tested, 0.63% active. AID 588675;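 active means plate-corrected calcium response at least 3 library SD above typical, normal starting fluorescence, not activating the receptor alone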;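 further: compound read alongside a low EC10 to EC30 dose of BAM8-22 agonist; peak minus trough fluorescence over baseline measured at the second addition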
RGS4 inh valid – validation of RGS4 inhibitors; shares compounds with RGS4 block; HEK293 M3R/RGS4, carbachol calcium Fluo-4 fluorescence; carbachol added at its EC20; 0 = buffer wells, 100 = carbachol control; calcium response, % at 10 µM; 1,700 tested, 65% active; AID 492999;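 active means duplicate-averaged calcium response above the buffer-only control mean plus 5 SD of those controls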;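 further: integrated fluorescence ratio F max minus min over baseline F0; higher response in RGS4-induced cells means RGS4 inhibition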
M3R Ca ctr – non-induced cell nonspecific activity of RGS4 inhibitors | activity (percent), % at 10 µM | shares compounds with RGS4 block | HEK293 M3R non-induced, carbachol calcium Fluo-4; submaximal (EC20) carbachol stimulus; buffer wells 0%, carbachol control wells 100% | AID 493000 | 1,900 tested, 20% active; call rule not given here;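 further: RGS4 induction absent so cells express M3R without RGS4; higher means more calcium signal and flags a non-specific hit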
RGS4 inh ctr2 – second counter-screen for RGS4 inhibitors: non-induced cells without carbachol; shares compounds with RGS4 block; calcium response (agonist-mode artifact), % at 10 µM; HEK293 M3R/RGS4 non-induced, Fluo-4 calcium, no carbachol; normalised: buffer wells 0%, carbachol wells 100%; 1,900 tested, 22% active;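 active means duplicate-averaged calcium rise in uninduced cells above buffer wells' mean plus 5 SD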
* hit, by the source's call; i = inactive; / = no result shown.

SMILES	MrgX1 agonist	RGS4 block	RGS4 act	MrgX1 antagonist	MrgX1 allo act	RGS4 inh valid	M3R Ca ctr	RGS4 inh ctr2
Oc1c(Cl)cc(Cl)c2c1NCCC2	/	9.33*	i	/	/	64.0%*	i	i
COc1ccc(C2=C/C(=C/c3cccnc3)C(=O)O2)cc1OC	i	i	i	i	i	/	/	/
CCc1ccccc1NC(=S)N(CCN(C)C)Cc1cccs1	i	i	i	i	i	/	/	/
Cc1nn(-c2ccccc2)c(Cl)c1/C=N/NC(N)=O	i	i	i	i	i	/	/	/
CCN(CC)C(=O)Cn1c(=O)n(CC(=O)N2CCCCC2)c(=O)c2sccc21	i	17.2*	i	i	i	i	i	i
COCCNC(=S)N(CCc1c(C)[nH]c2ccc(F)cc12)Cc1cccs1	i	i	i	i	i	i	i	i
COc1ccc(NC(=O)/C(Cl)=C(/Cl)S(=O)(=O)Cc2ccc(C)cc2)cn1	/	12*	i	/	/	24.0%*	i	7.5%*
COC(=O)c1ccc(NC(=S)Nc2ccc3ccccc3c2)cc1	i	7.77*	i	i	i	i	i	i
CC(C)Sc1cc(N2CCOCC2)nc(-c2ccccc2)n1	i	i	i	i	i	i	30.0%*	10.0%*
O[C@@H](c1cc(C(F)(F)F)nc2c(C(F)(F)F)cccc12)[C@H]1CCCCN1	i	5.71*	i	i	i	26.5%*	i	46.0%*
O=C(NNC1=NC2(CCCC2)Cc2ccccc21)c1ccncc1	i	i	i	i	i	/	/	/
COc1ccc(/C=C(\NC(=O)c2ccccc2)C(=O)NCc2cccnc2)cc1	i	i	i	i	i	i	i	i
CCOC(=O)c1c(C)[nH]c(C(=O)CN2C(=O)NC(C)(c3ccc4ccccc4c3)C2=O)c1C (stereo not given)	i	5.7*	i	i	i	9.0%*	i	i
CCn1c(=O)c([N+](=O)[O-])c(Cl)c2ccccc21	i	6.58*	i	i	10.2*	8.5%*	i	9.5%*
CCc1ccc2c(c1)c(N=NC1=NC(=O)CS1)c(O)n2C	i	i	i	i	i	/	i	i
CC(C)Sc1cc(N2CCCC2)nc(-c2ccccc2)n1	i	6.21*	i	i	i	23.0%*	51.0%*	i
CCC(C)c1ccc(O)c(NC(=O)c2cccnc2)c1 (stereo not given)	i	i	i	i	i	/	/	/
Cc1nn2c(-c3ccccc3)ccnc2c1Br	i	i	i	i	i	i	i	i
COc1ccc(C)cc1NC(=O)C(=O)NCc1ccncc1	i	i	i	i	i	i	i	i
COC(=O)c1cccc(C(=O)N2CCC(CO)(CCc3ccccc3)CC2)c1	i	i	i	i	i	/	/	/
O=c1cc(CN2CC(O)Cc3ccc4ccccc4c32)nc2sccn12 (stereo not given)	i	5.97*	i	i	i	20.5%*	i	i
CCOC(=O)[C@@H]1[C@H]2COc3ccccc3[C@@H]2N2C(=O)N(c3cccc(Cl)c3)C(=O)[C@]12C	i	i	i	i	i	i	i	i
COc1ccc(-c2c(=O)n(OC)c3ccccc3[n+]2[O-])cc1OC	i	7.25*	i	i	i	i	i	i
Cc1cccc(/C=C/C(=O)c2ccc([N+](=O)[O-])o2)c1	i	6.97*	i	i	i	19.5%*	i	8.5%*
O=Cc1s/c(=N\S(=O)(=O)c2ccccc2)n(CCCCl)c1Cl	/	5.36*	i	/	/	9.0%*	i	19.5%*
SMILES	MrgX1 agonist	RGS4 block	RGS4 act	MrgX1 antagonist	MrgX1 allo act	RGS4 inh valid	M3R Ca ctr	RGS4 inh ctr2
Cc1ccc(OCC(=O)NNC(=O)C2CCN(c3ncnc4sc(C)c(C)c34)CC2)cc1	i	i	i	i	i	/	/	/
O=C(COC(=O)/C=C/c1cccs1)Nc1nc(-c2ccccc2)cs1	i	14.8*	i	i	i	50.5%*	53.0%*	i
COc1cc(C(=O)Nc2cccc3cccnc23)cc(OC)c1OC	i	i	i	i	i	i	i	i
O=C(Nc1nccs1)C1CC(=O)N(c2ccc(F)cc2)C1 (stereo not given)	i	i	i	i	i	/	/	/
CC1=NN(c2ccccc2)C(=O)/C1=C/c1ccc(-c2ccc(C)c(C(=O)O)c2)o1	i	17.1*	i	i	i	73.5%*	i	i
COc1ccc(CC(NC(C)=O)C(=O)NC2CCN(S(=O)(=O)c3ccccc3)CC2)c(OC)c1 (stereo not given)	i	i	i	i	i	/	i	i
O=C(CCCN1C(=O)S/C(=C/C=C/c2ccccc2)C1=O)Nc1ccc(C(=O)O)cc1	i	i	i	i	i	/	/	/
O=C(CCC1CCCN(C(=O)c2ccsc2)C1)NCc1ccc(F)c(F)c1 (stereo not given)	i	i	i	i	i	/	/	/
Cc1ccccc1C(=O)OC1CCCN(C)C1 (stereo not given)	i	i	i	i	i	/	/	/
O=C1/C(=C\c2ccccn2)SC(=S)N1c1ccc(S(=O)(=O)Nc2nccs2)cc1	i	5.88*	i	i	i	20.5%*	i	i
CCc1ccc(OCC(=O)NC(C)C)cc1	i	i	i	i	i	/	/	/
COc1ccc(CCN(CC(=O)NC2CCCC2)C(=O)Cn2nnc(-c3ccc(C)o3)n2)cc1OC	i	i	i	i	i	/	/	/
O=C(/C=C/c1ccco1)Nc1nc(-c2ccccn2)cs1	i	11.7*	i	i	i	22.0%*	i	i
CC/C(=N\NC(=O)c1nnn(-c2nonc2N)c1-c1cccs1)c1ccccc1	i	i	i	i	i	/	/	/
COc1ccc(NC(=O)Nc2cc(C(C)(C)C)on2)cc1OC	i	i	i	i	i	/	/	/
N#Cc1c(N2CCOCC2)nc(-c2ccco2)c2c1CCCC2	i	i	i	i	i	i	i	i

Assay outcomes (PubChem BioAssay)
